Results pooled from the literature.
Compare with care: the assays were run in different laboratories.
Target: Myotonin-protein kinase (DMPK, Homo sapiens, UniProt Q09013)
One construct used (Q09013 1-629): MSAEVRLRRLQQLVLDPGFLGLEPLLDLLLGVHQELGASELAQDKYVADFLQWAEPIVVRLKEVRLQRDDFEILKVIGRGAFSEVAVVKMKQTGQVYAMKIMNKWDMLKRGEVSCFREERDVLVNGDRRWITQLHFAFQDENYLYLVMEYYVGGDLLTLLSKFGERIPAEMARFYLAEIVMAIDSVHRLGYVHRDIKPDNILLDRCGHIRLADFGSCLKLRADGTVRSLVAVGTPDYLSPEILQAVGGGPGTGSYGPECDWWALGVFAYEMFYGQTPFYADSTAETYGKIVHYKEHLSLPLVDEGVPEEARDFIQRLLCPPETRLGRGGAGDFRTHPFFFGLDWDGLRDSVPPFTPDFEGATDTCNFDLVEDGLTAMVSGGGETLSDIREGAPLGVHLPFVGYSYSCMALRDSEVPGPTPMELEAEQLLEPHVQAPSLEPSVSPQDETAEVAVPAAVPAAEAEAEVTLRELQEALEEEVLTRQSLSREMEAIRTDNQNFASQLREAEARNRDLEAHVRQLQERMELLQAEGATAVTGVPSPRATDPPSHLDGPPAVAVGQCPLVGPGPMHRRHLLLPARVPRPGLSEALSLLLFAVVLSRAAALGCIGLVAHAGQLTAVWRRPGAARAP

SMILES | effect on | mode | technique | tested at | endpoint | result
CC(=O)N1CCC(c2ccc(C(=O)NC(=N)N)cc2C(F)(F)F)CC1 | cell-free assay |  | competition with immobilised ligand | 1 µM | remaining binding | 100%
CCN(CC)CCNC(=O)c1c(C)[nH]c(/C=C2\C(=O)Nc3ccc(F)cc32)c1C | enzyme activity | inhibitor |  | 0.3 µM | inhibition | -8%
Cn1c2c(c3ccc(Cl)c(Cl)c31)C(C#N)C1(CCNCC1)NC2=O (racemic) | thermal stability |  | DSF | 10 µM | ΔTm | -0.3 °C
CNC(=O)c1cc(Oc2ccc(NC(=O)Nc3ccc(Cl)c(C(F)(F)F)c3)cc2)ccn1 | enzyme activity | inhibitor |  | 0.3 µM | inhibition | -9%
CS(=O)(=O)c1cc(C2(NC(=O)c3cncc4c3cnn4-c3ccc(F)cc3)CC2)ccn1 | cell-free assay |  | competition with immobilised ligand | 1 µM | remaining binding | 99%
CC(C)(O)[C@H]1CC[C@H](Nc2ccc3ncc(-c4cccc(C(F)(F)F)c4)n3n2)CC1 | enzyme activity | inhibitor |  | 1 µM | remaining activity | 97.5%
CN(C)c1ncnc(-c2ccc3nc(Nc4cc(CN5CCN(C(=O)CC(F)(F)F)CC5)ccn4)[nH]c3c2)c1Cl | cell-free assay |  | competition with immobilised ligand | 1 µM | remaining binding | 91%
C#Cc1cccc(Nc2ncnc3cc(OCCOC)c(OCCOC)cc23)c1 | cell-free assay |  |  | 0.5 µM | remaining signal | 96.9%
Cn1c2c(c3ccc(Cl)c(Cl)c31)C(C#N)C1(CCCC1)NC2=O (stereo not shown) | thermal stability |  | DSF | 10 µM | ΔTm | -0.2 °C
Cc1cnc(NC2CCOCC2)nc1-n1cnc(C(=O)NC(CN)c2cc(F)cc(Cl)c2)c1 (stereo not shown) | enzyme activity | inhibitor | radiometric | 1 µM | remaining activity | 95%
CC1(C)NC(=O)c2[nH]c3c(Cl)c(Cl)ccc3c2C1C#N (stereo not shown) | thermal stability |  | DSF | 10 µM | ΔTm | 1 °C
CCOc1cc(-c2nncn2C)ccc1Nc1ncc2cc(C)nc(NCC(C)(C)C)c2n1 | cell-free assay |  | TR-FRET | 1 µM | inhibition | ≤ 15%
Cn1c2c(c3ccccc31)C(C#N)C(C)(C)NC2=O (stereo not shown) | thermal stability |  | DSF | 10 µM | ΔTm | -0.3 °C
CC(C)(C)c1nc2c(s1)c1nc(N)ncc1c1ccc(NS(=O)(=O)c3c(F)cccc3F)c(F)c12 | enzyme activity | inhibitor | radiometric | 1 µM | remaining activity | 95%
N#CC1c2c([nH]c3c(Cl)c(Cl)ccc23)C(=O)NC12CCCCC2 (racemic) | thermal stability |  | DSF | 10 µM | ΔTm | -0.6 °C
O=C(Nc1cnn(-c2csc(C(=O)NC3COC3)c2)c1)Nc1c(F)cccc1Cl | enzyme activity | inhibitor |  | 5 µM | remaining activity | 110%
O=C1Nc2ccc(Cl)cc2C1=Cc1cc(Cl)c(O)c(Cl)c1 | cell-free assay |  |  | 0.5 µM | remaining signal | 112%
C[C@H](c1ccnc(Nc2nc3ccc(-c4cc(N(C)C)ncn4)cc3[nH]2)c1)N1CCN(C(=O)CC(F)(F)F)CC1 | cell-free assay |  | competition with immobilised ligand | 0.1 µM | remaining binding | 100%
Cc1ccc(Nc2nccc(N(C)c3ccc4c(C)n(C)nc4c3)n2)cc1S(N)(=O)=O | enzyme activity | inhibitor |  | 10 µM | inhibition | -12%
Nc1ncnc2occ(-c3ccc(NC(=O)Nc4cc(C(F)(F)F)ccc4F)cc3)c12 | cell-free assay | inhibitor |  | 20 µM | remaining signal | 73%
CN(c1ccnc(CNc2nc(Nc3ccc4c(c3)CC(=O)N4)ncc2C(F)(F)F)n1)S(C)(=O)=O | cell-free assay |  | competition with immobilised ligand | 1 µM | remaining binding | 23%
CCN(CC)c1ccc(C2=NNC(=O)CC2C)cc1[N+](=O)[O-] (stereo not shown) | enzyme activity | inhibitor |  | 10 µM | remaining activity | 91%
COc1ccc2cc(OCC3(C(=O)O)CN(C(=O)c4ccc(F)cc4)C3)ccc2c1 | cell-free assay |  | competition with immobilised ligand | 1 µM | remaining binding | 76%
Cc1sc(C(=O)NC2COC2)cc1-n1cc(NC(=O)Nc2c(F)cccc2Cl)cn1 | enzyme activity | inhibitor |  | 10 µM | remaining activity | 95.2%
CO[C@H]1CC[C@H](CNc2ccc(S(=O)(=O)NC(=O)c3ccc(N4CCN(CC5=C(c6ccc(Cl)cc6)CC(C)(C)CC5)CC4)cc3Oc3cnc4[nH]ccc4c3)cc2[N+](=O)[O-])CC1 | cell-free assay |  | competition with immobilised ligand | 1 µM | remaining binding | 91%
Cc1ccc(C(=O)Nc2ccc(CN3CCN(C)CC3)c(C(F)(F)F)c2)cc1C#Cc1cnc2cccnn12 | enzyme activity | inhibitor |  | 23.5 nM | remaining activity | 100%
Cn1c2c(Cl)c(Cl)ccc2c2cc[nH]c(=O)c21 | thermal stability |  | DSF | 10 µM | ΔTm | 0 °C
CC(C)CC(=O)N1CCc2nc(-c3ccc(Br)cc3)nc(N(C)Cc3ccccc3)c2C1 | cell-free assay |  | competition with immobilised ligand | 0.1 µM | remaining binding | 87%
